DNMT1 block: inhibitors of human DNMT1 | P26358 | DNMT1 molecular beacon, Hinp1I cleavage, fluorescence | inhibition (reported as % activation of signal), % at 10 µM | actives 0.83% (n = 360,000) | AID 588458; in the data active = inhibition above about 50%
SUMO1 PPI mod: SUMO1-SIM interaction modulation; P63165; inhibition, % at 20 µM; actives 0.33% (n = 360,000); SUMO1 binding to a labelled peptide, TR-FRET, 1 h; in the data active = inhibition above about 37%
Target sequence (P63165 whole entry, looked up): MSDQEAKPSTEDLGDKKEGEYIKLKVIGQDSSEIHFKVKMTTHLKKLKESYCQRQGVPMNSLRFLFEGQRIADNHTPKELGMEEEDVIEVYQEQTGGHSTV
LMPTP inh: blocks human LMPTP phosphatase; P24666; recombinant LMPTP-A, OMFP fluorogenic substrate, fluorescence intensity; inhibition, % at 20 µM; actives 0.22% (n = 360,000);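 active = compounds that cut the enzyme signal by at least half of the control window in the single-dose screen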
Target sequence (P24666 whole entry, looked up): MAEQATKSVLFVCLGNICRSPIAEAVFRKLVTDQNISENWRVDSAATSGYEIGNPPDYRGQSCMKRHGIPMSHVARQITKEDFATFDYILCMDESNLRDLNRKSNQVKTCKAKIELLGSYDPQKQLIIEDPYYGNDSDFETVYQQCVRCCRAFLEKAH
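Test system: LMPTP-A, protein tyrosine phosphatase of low molecular weight; Input: 0.625 nM enzyme; Incubation: 50 min dark incubation at room temperature; Signal: endpoint fluorescence intensity from OMFP dephosphorylation; Read-out basis: % inhibition versus control wells.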
Scp1 inh: inhibitors of human Scp-1 phosphatase. Q9GZU7. Recombinant Scp1, phosphopeptide, malachite green phosphate absorbance. inhibition, % at 20 µM. actives 0.88% (n = 340,000);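 active = inhibition above about 50% at 20 µM, limit read from the data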
Target sequence (Q9GZU7 76-261 limits assumed): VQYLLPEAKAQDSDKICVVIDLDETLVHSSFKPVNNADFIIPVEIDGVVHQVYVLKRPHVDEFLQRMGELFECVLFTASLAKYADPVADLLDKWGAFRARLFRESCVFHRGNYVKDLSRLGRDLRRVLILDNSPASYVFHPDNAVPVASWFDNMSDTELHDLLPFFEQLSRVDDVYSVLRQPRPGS
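Test system: SCP-1 catalytic domain; Buffer or medium: Acidic Tris acetate buffer with magnesium and detergent; Also added: Phosphorylated 17-residue peptide substrate; Compound: single 20 µM dose, 1% DMSO; Schedule: enzyme reaction 45 min at room temperature, colour 5 min, stabilisation 30 min; Signal: Phosphate-binding colour reagent, absorbance read at 630 nm.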
STEP block: blocks human striatal-enriched tyrosine phosphatase | recombinant STEP, OMFP fluorogenic substrate, fluorescence | inhibition, % at 20 µM | actives 0.25% (n = 360,000) | AID 588621;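 active = inhibition at 20 µM, scaled per plate between control wells, above about 37%, limit read from the data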
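medium = Bis-Tris buffer pH 6.0, 2.5 mM DTT, 0.005% Tween 20 | test system = STEP (striatal-enriched tyrosine phosphatase) enzyme, cell-free | measure = normalized % inhibition | compound dosing = 20 µM, 1% DMSO | also added = 25 µM OMFP | schedule = reaction 20 min, ambient temperature | measured by = fluorescence read at 480 nm ex / 540 nm em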
CSN inh: blocks human CSN-mediated cullin deneddylation; AID 651999; Purified CSN, SCF-Nedd8-OG deneddylation, fluorescence polarization; inhibition, % at 12.5 µM; actives 0.38% (n = 360,000);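 active = pattern-corrected inhibition above about 35%, with an unprinted fluorescence ratio check between 0.5 and 1.5, limit read from the data, passing the limit was not always enough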
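Test system: purified human Csn5 enzyme expressed in HEK293T cells. Amount: 0.24 nM enzyme. Reagent: SCFSkp2-Nedd8OG substrate at 10 nM final. Schedule: 90 min incubation of compound, enzyme and substrate at room temperature. Detection: fluorescence polarization. Read-out: % inhibition of substrate cleavage by Csn5.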
Scp1 confirm: confirmation of human Scp-1 phosphatase inhibitors; inhibition, % at 20 µM; recombinant SCP-1 catalytic domain, phosphate release, malachite green absorbance; AID 540281; shares compounds with Scp1 inh; actives 61% (n = 2,500)
Scp-1 MG ctr: counter-screen for Scp-1 inhibitors: colorimetric interference. apparent inhibition (interference), % at 20 µM. 2,500 tested, under 10 active. Colorimetric interference counterscreen, malachite green absorbance 630 nm. shares compounds with Scp1 inh;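 note: compounds added after enzyme reaction finished so only phosphate colour detection is probed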
Scp1 DSF: validation of human Scp-1 inhibitors by thermal shift binding. Recombinant SCP1, Sypro Orange thermal shift Tm. shares compounds with Scp1 inh. AID 540329. actives 25% (n = 1,500). thermal shift relative to vanadate control, % at 40 µM;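 active = substances whose mean melting-temperature shift, as a percentage of the reference inhibitor's shift, reaches about 5.3%, limit read from the data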
DNMT1 inh conf: DNMT1 inhibition confirmation, single concentration; DNMT1 molecular beacon HinP1I cleavage, fluorescence; AID 602385; shares compounds with DNMT1 block; actives 8% (n = 2,300); inhibition, % at 10 µM;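 active = average inhibition of at least 30% in the single-concentration confirmation test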
DNMT1 interf: counter-screen for DNMT1 inhibitors: spectral interference | shares compounds with DNMT1 block | DNMT1 molecular beacon spectral interference counterscreen, fluorescence 485/520 | activation (fluorescence interference), % at 10 µM | actives 1% (n = 2,300) | AID 602387;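 active = activation of at least 30% at 10 µM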;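 note: DNMT1 catalytic domain with a HinP1I cleavage step and a FAM/dabcyl DNA beacon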
Each line names hits and unclear results; the compound was inactive in the other large screens (follow-up assays come after a bar, where shown). In the library only some 1.9% were active in any assay of this set; here they are far more common.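 Rule for the calls, unless noted: active = inhibition of at least 30% at 20 µM; inactive = the rest.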

O=[N+]([O-])c1ccc(/C=N/Nc2nc(-c3ccccc3)c3cc(Br)ccc3n2)o1	DNMT1 block 50.7, LMPTP inh 60.1, Scp1 inh 101.4 | Scp1 confirm 76.4 | Scp-1 MG ctr inactive | Scp1 DSF inactive | DNMT1 inh conf inactive | DNMT1 interf inactive
Cc1ccc2c(CC(=O)OCc3cc(=O)n4c(n3)sc3ccccc34)coc2c1	DNMT1 block 104.8, Scp1 inh 65.8 | Scp1 confirm 68.2 | Scp-1 MG ctr inactive | Scp1 DSF inactive | DNMT1 inh conf inactive | DNMT1 interf inactive
NS(=O)(=O)c1ccc(N2N=C(c3ccccc3)CC2c2ccccc2Br)cc1 (stereo not drawn)	none
CCOn1c(=O)c(-c2ccccc2)[n+]([O-])c2ccccc21	none
C=CCC[C@H](Cc1ccc(F)cc1)C(=O)OC[C@@H](C)NC(=O)[C@@H](CC=C)CC(=O)N[C@H](CO)Cc1ccccc1	none
O=C(Nc1ccccc1C(F)(F)F)NC1(C(=O)N2CCOCC2)CCCCC1	DNMT1 block 95, SUMO1 PPI mod 42, LMPTP inh 61, Scp1 inh 75, CSN inh 43 | Scp1 confirm 55 | Scp-1 MG ctr inactive | Scp1 DSF 12 | DNMT1 inh conf inactive | DNMT1 interf inactive
N/C(=N\NC(=O)c1ccc(F)cc1)c1cc2ccccc2oc1=O	none
CCCC(=O)N1CCC1(C)C(=O)NS(=O)(=O)c1cc(C)ccc1F (stereo not drawn)	none (no result: Scp1 inh)
O=C(OCc1cc(=O)n2c(n1)sc1ccccc12)c1ccc2c(=O)n3c(nc2c1)CCC3	DNMT1 block 101.7, Scp1 inh 72.5, CSN inh 36.1 | Scp1 confirm 52.5 | Scp-1 MG ctr inactive | Scp1 DSF inactive | DNMT1 inh conf inactive | DNMT1 interf inactive
C=CCn1c(O)c(N=NC(=O)CNC(=O)/C=C/c2ccco2)c2ccccc21	DNMT1 block 93, Scp1 inh 90 | Scp1 confirm 48 | Scp-1 MG ctr inactive | Scp1 DSF inactive | DNMT1 inh conf inactive | DNMT1 interf inactive
O=C1NC(=Nc2ccc(Cl)cc2)/C(=C/c2ccco2)S1	DNMT1 block 77.4, Scp1 inh 93.1, STEP block 60.6 | Scp1 confirm 80.2 | Scp-1 MG ctr inactive | Scp1 DSF 7.8 | DNMT1 inh conf inactive | DNMT1 interf inactive
COc1ccc(-c2csc(C(O)c3ccc(F)cc3)n2)cn1 (stereo not drawn)	none (no result: Scp1 inh)
c1ccc(-n2cnc3ccccc32)nc1	none
N#Cc1c(SCC(=O)Nc2ccccc2C(F)(F)F)sc2c(O)cc(=O)[nH]c12	none
Cc1cccc2cc(C#N)c(SCC(=O)NCC3CCCO3)nc12 (stereo not drawn)	none
C=C(C)CCOC(=O)C(CC(=O)O)NCc1ccco1 (stereo not drawn)	DNMT1 block 62.7, Scp1 inh 86.0 | Scp1 confirm 66.7 | Scp-1 MG ctr inactive | Scp1 DSF inactive | DNMT1 inh conf inactive | DNMT1 interf inactive
O=C(COc1ccc(-c2ccccc2)cc1)N1CCCC1	none
O=C(OCC(=O)c1ccc[nH]1)c1ccc([N+](=O)[O-])cc1	none

Screens: PubChem, Sanford-Burnham Center for Chemical Genomics
